Experimental data pooled from the literature.
Each line is one published result; the experiments were not run side by side.
Target: Phosphorylase b kinase gamma catalytic chain, skeletal muscle/heart isoform (PHKG1, Homo sapiens, UniProt Q16816)

SMILES | assay | conditions | quantity | result
CNC(=O)c1ccc(Nc2ncc(C(F)(F)F)c(NCc3nccnc3N(C)S(C)(=O)=O)n2)cc1 | cell-free assay, competition with immobilised ligand | 0.1 µM | remaining binding | 100%
O=C1NC(=O)c2cc(Nc3ccc(F)cc3)c(Nc3ccc(F)cc3)cc21 | cell-free assay | 0.5 µM | remaining signal | 94.8%
Nc1ncnc2occ(-c3ccc(NC(=O)Nc4cc(C(F)(F)F)ccc4F)cc3)c12 | cell-free assay, inhibitor | 20 µM | remaining signal | 92%
CNCc1ccccc1-c1csc([C@H](C)Nc2nc(C)nc3cc(OC)c(OC)cc23)c1 | cell-free assay, competition with immobilised ligand | 1 µM | remaining binding | 87%
CCCS(=O)(=O)Nc1ccc(F)c(C(=O)c2c[nH]c3ncc(-c4ccc(Cl)cc4)cc23)c1F | enzyme activity, inhibitor | 1 µM | inhibition | < 20%
Cc1ccc(C(=O)NCc2ccsc2)cc1C#Cc1cn(C(C)C)c2ncnc(N)c12 | enzyme activity, inhibitor | 1 µM | activity vs control | 107%
CC(C)(C)c1nc(-c2cccc(NS(=O)(=O)c3c(F)cccc3F)c2F)c(-c2ccnc(N)n2)s1 | enzyme activity, inhibitor, radiometric | 1 µM | remaining activity | 97%
CC/C(=N\NC(=O)NCc1cccc(O)c1)c1ccc(O)c(C)c1O | enzyme activity, inhibitor | 0.1 µM | inhibition | -1.8%
C[C@@H]1CN(c2cc(-c3nn(C)c4ccc(OC5(C)CC5)cc34)ncn2)C[C@H](C)O1 | cell-free assay, competition with immobilised ligand | 1 µM | remaining binding | 90%
Oc1cccc(-c2nc(N3CCOCC3)c3oc4ncccc4c3n2)c1 | enzyme activity, inhibitor | 10 µM | remaining activity | 84%
O=C(Nc1cnn(-c2csc(C(=O)NC3COC3)c2)c1)Nc1ccccc1Cl | enzyme activity, inhibitor | 5 µM | remaining activity | 102%
CC(C)(C)C(=O)c1sc(NC2CCCCC2)nc1N | enzyme activity, inhibitor | 10 µM | remaining activity | 112%
CC(=O)Nc1c(C(C)=O)c(=O)n(C)c2nc(-c3ccc(Cl)cc3Cl)c(-c3ccc(Cl)cc3)cc12 | cell-free assay, competition with immobilised ligand | 1 µM | remaining binding | 100%
N#CCCc1ccc2c(c1)-c1[nH]c3ccc([N+](=O)[O-])cc3c1CC(=O)N2 | cell-free assay | 0.5 µM | remaining signal | 7.72%
COc1cccc2c(NCc3ccccc3)nc(-n3c(N)nc4ccccc43)nc12 | target engagement in cells, inhibitor, chemoproteomics | 20 mM | inhibition | 6.1%
COc1cc2ncnc(Nc3ccc(Oc4ccccc4)cc3C)c2cc1OC | enzyme activity, inhibitor | 1 µM | inhibition | -1%
CS(=O)(=O)N1CCCC(NC(=O)[C@H](CCC2CCCCC2)NC(=O)c2ccc(CNc3ncnc4c3nnn4-c3ccccc3)cc2)C1 (some centres unmarked) | cell-free assay, competition with immobilised ligand | 0.1 µM | remaining binding | 87%
N[C@@H]1CCN(c2nccc(-c3cnn4ncccc34)n2)C1 | binding | 1 µM | remaining binding | 100%
CS(=O)(=O)c1cc(C2(NC(=O)c3cncc4c3cnn4-c3ccc(F)cc3)CC2)ccn1 | cell-free assay, competition with immobilised ligand | 1 µM | remaining binding | 78%
Cc1ccc(C(=O)Nc2ccc(CN3CCN(C)CC3)c(C(F)(F)F)c2)cc1C#Cc1cnc2cccnn12 | enzyme activity, inhibitor | 23.5 nM | remaining activity | 100%
